Assay results as given in the EternaBench riboswitch data.

System: MS2 coat protein
Experiment: apparent Kd, MS2 coat protein; higher = weaker binding; RNA-MaP array; FMN 200 µM where present
Method in brief: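 In 100 mM Tris-HCl pH 7.5, 80 mM KCl, 4 mM MgCl2, BSA, DTT, yeast tRNA and Tween-20, SNAP-549-labelled MS2 coat protein was titrated from 0.7 or 1.5 nM, doubling to 3 µM, over designs transcribed by stalled E. coli RNA polymerase on Illumina sequencing-chip clusters. This was done first without ligand, then with ligand held constant. After green signal was normalised to red-channel RNA signal and control-cluster median Fmax, the apparent Kd was taken as the median of filtered per-cluster binding-curve fits.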

[1] = designed as: ON switch for flavin mononucleotide, no ligand
[2] = ligand present: flavin mononucleotide, designed as: ON switch for flavin mononucleotide
[3] = designed as: OFF switch for flavin mononucleotide, no ligand
[4] = ligand present: flavin mononucleotide, designed as: OFF switch for flavin mononucleotide

Sequence | apparent Kd [1] [µM] | apparent Kd [2] [µM] | apparent Kd [3] [µM] | apparent Kd [4] [µM]
UCGCCAGGUACAGGAUAUGUGGAUCAGUUAAGUAACUUACUGAACAUGAGGAUCACCCAUGUAUCACAGAAGGGUGCCUCAAAA | 0.164 | 0.0111 | – | –
UUUGAAUAGGUAGGAUAUACAUACAUUCCUACAUUACUAACAUGAGGAUCACCCAUGUAUACAUUGUAGAAGGACCAGAUUGAU | – | – | 0.0261 | 0.0239
CGAUAACAUAGUUAUCCGUAACGGACAUGAGGAUCACCCAUGUAGGAUAUGUUACUCAACGAGUAACAGAAGGACAUGAGUCUU | – | – | 0.0382 | 0.324
UAUAAUUAGUAGAAGGACGGAGAGUAAGAAGUCGUAGGAUAUACAAAAGACAUGAGGAUCACCCAUGUGAGUAUGUUGGGAAGG | – | – | 0.00705 | 0.00762
UAUACACAUGAGGAUCACCCAUGUGAGGAUAUGUAAAAAAAACCGACGGUUUUUUUUUACAGAAGGCACAUAUA | – | – | 0.0516 | 0.0535
ACUUAUAGAGGAUAUACAGUUUAUUACAUGAGGAUCACCCAUGUUCUUCAAUGUAUAUAAGUAGAAGGCUAAGGAA | – | – | 0.035 | 0.175
AUUAUACAUGAGGAUCACCCAUGUAAUUAAUCUAGUAAGAUCUAGGAUAUCAGCUCGAUUAGAGCUGAGAAGGAGAUCACAUGU | 0.0529 | 0.0222 | – | –
UAUAUGUGAGGAUAUCAGGUGUGCUAGCGUACUGGUACAUCUGAGAAGGCACAUGAGGAUCACCCAUGUAUCUU | – | – | 0.0297 | 0.11
CGGUCACAUGAGGAUCACCCAUGUACCUACCCGAUGAAGUCGCAGGAUAUCCAUUACUUUACGUAGGAGAAGGGUGACGCUCGC | 0.0497 | 0.0793 | – | –
UGAUCUUUUGUUAGGAUAUGCUGGCUGAAAAGUCAGCAGAAGGGACAUGAGGAUCACCCAUGUUCUCUCUUUUU | – | – | 0.00966 | 0.0136
UGAUACCAAGGAUAUACAUGAGGAUCACCCAUGUCGGACCGAUGUGUCUCCUCCUGCUGUAGAAGGUGGAAAAU | – | – | 0.0399 | 0.0556
UAUAAACAUGAGGAUCACCCAUGUAAUAAUAUGGGAGGAUAUCAGAAUUUAUUUAUUUAAUGAGAAGGCCUAAUAU | 0.627 | 0.0432 | – | –
UGGUACAUGAGGAUCACCCAUGUAAGAGCCCUCAUGCGAUGUAGAAGGUUAAUGCGUGUAGUGCUAAAGGAUAUACAUGAGUUU | – | – | 0.0823 | 0.0712
AUAUAUACAAAGUUACAUGAGGAUCACCCAUGUUUAUUGGGAAGAAGGGUAACAUUAUUAGAUGUAUAGGAUAUUUCACAAUUG | 0.599 | 0.327 | – | –
AUUGAUGUUGAGGAUAUGCUUUUAUUUAUUCUUGCAGAAGGCGAUACAUGAGGAUCACCCAUGUUCAUGGAAGU | – | – | 0.0405 | 0.0406
UUUGAUUGCACAGGAUAUUGUCAUUUGAGUUGUCAAGAAGGGUGUACAUGAGGAUCACCCAUGUAAUGGUUGCCUCGCUGACUU | – | – | 0.0957 | 0.272
CAGGUAGCUACAGGAUAUACACAGCUCAGUAAACUGAGCAAAACAACUACAUGAGGAUCACCCAUGUAGAAGGGUAGCUGCCUG | – | – | 0.017 | 0.0171
UUUUAACAUGAGGAUCACCCAUGUGAGGAUAUCGAAUUUUUUAUUAAUAUUAAUAAAACGAGAAGGCACAUUUU | – | – | 0.0631 | 0.0702
AAACACAGACAUGAGGAUCACCCAUGUUAUGAAGAUACUGGGAGAAGGGCGAUUGCAAAGCAAUCGCAGGAUAUUCGUAUUGUG | 0.0312 | 0.011 | – | –
ACAUGAGGAUCACCCAUGUUUAUUGGGUACUAUACUAUCAGCAAGGAUAUGCAAAUUUUUUUUACGCAGAAGGUGCAGGAACCU | – | – | 0.523 | 0.334
CGUGCGUAUGUGAGGAUAUGCUGGUCCUUGGAUCGGCAGAAGGCACAUGAGGAUCACCCAUGUGGUGUCGUUCU | – | – | 0.172 | 0.0231
AAUGGGCAGCAGAAGGCAUGUCUACGGACAUGAGGAUCACCCAUGUAGUAAAGCCGAAAGGCGCAUGAGGAUAUGCUGCCCUAA | – | 0.00823 | – | –
UUAUUUUAAUGAGGAUAUAUACAACAUGAGGAUCACCCAUGUACCCAUGUAGUAGAAGGCAUAAUUUUUGAUAAUAACAUAACU | 0.0495 | 0.0316 | – | –
AUACAUGAGGAUCACCCAUGUUACUGGGUCUAUAUAGAACGUAGAAGGAUGUAUUUACACAUAACAUAGGAUAUACUUUAUAGU | – | – | 0.0552 | 0.0419

Sequence | apparent Kd [1] [µM] | apparent Kd [2] [µM] | apparent Kd [3] [µM] | apparent Kd [4] [µM]
CGCUGAGGCGAGAAGGCACAAGAGUGGUGGCGGACAUGAGGAUCACCCAUGUGAGGAUAUCGCACUUGGCGGUGCCUAAAACUA | – | – | 0.344 | 0.039
AUAGAAGACUAGAAGGACCUAGUUGUAUAUUGUCGAGGUAUAUAAUUAGGUAGGAUAUGGGACAUGAGGAUCACCCAUGUCUUG | 0.00827 | 0.0075 | – | –
GGAAAACAUGAGGAUCACCCAUGUGAGGAUAUGAGCGUCUAGUUGAGAGAUUGGACGCUCAGAAGGCACAUGCC | – | – | 0.0285 | 0.247
AAGUUAGGGAGAGGAUAUUGACAUGAGGAUCACCCAUGUAUUUGGGAGUGUUUACUGAAUUCUUACGAGAAGGCUUACGAAAUU | – | – | 0.344 | 0.259
AGAUGACAAAGUCAUCUUCAACGGACAUGAGGAUCACCCAUGUAGGAUAUGCUACUCAAAGAGUAGCAGAAGGACAUGUGUCUU | – | – | 0.035 | 0.193
GGUGUCGCAUGAGGAUAUGGUCAGCUUUGCUGACCAGAAGGCAUGUCAAUAGACAUGAGGAUCACCCAUGUAGUUAAGACACCA | 0.739 | 0.0482 | – | –
AGAAAUUAGUGAGGAUAUGCUUAAAUUGUAGUUGCAGAAGGCACGGACCACAAGACAUGAGGAUCACCCAUGUGGUAUUUAGAU | – | – | 0.0289 | 0.033
UCCUGGCGAGGAUAUACAAAGUUUUUCACGUUUUGUUUCGAACAUGAGGAUCACCCAUGUAGAAGGUGCUACUG | – | – | 0.0626 | 0.0528
UUUCUCGGCGAGAAGGGAGUACAUGAGGAUCACCCAUGUGGUCCAUGGAGCUCAGGAUAUCGCGAGGUCGAUGUCGACGGAGUA | – | – | 0.127 | 0.231
AGAAACUACGAGAAGGACAUGUGGAAAACCGCAAACAUGAGGAUCACCCAUGUAGGAUAUCGUAGUUUCAGGAUCGUGAGAUCA | – | – | 0.772 | 0.148
UUUAGUUUAGGAUAUGUAGACAUUAACAUGAGGAUCACCCAUGUAGAUCCUGAAUUGACUACAGAAGGAAGCAUUU | – | – | 0.248 | 0.446
GUCAGUCGAGGAUAUACGAUCGUGCUUCGGCACGUAAGAUCACAUGAGGAUCACCCAUGUAGAAGGCGACUGAC | – | – | 0.0325 | 0.257
UCCACUGCUGAGAAGGGAUACGUUUGGGUCGCAUCAGGAUAUCGAUACAGUGCAGCAUGAGGACAUGAGGAUCACCCAUGUGUG | 0.14 | 0.0295 | – | –
ACAUGAGGAUCACCCAUGUUUUUCGGGUACUCUUUUUACAGCAAGGAUAUGCAUGUUUUUUUUACGCAGAAGGUGCUUUACGUC | – | – | 0.102 | 0.165
UUAAAUCAUGUAGGAUAUGCAUGGCGAAGCUACGCAGAAGGACAUGAGGAUCACCCAUGUUCUAGCGUCUGAGUUCAGAUGCAA | – | – | 0.0209 | 0.0417
UGUUGUAUUACAGGAUAUCUAUUGUUAUUAUUUAGAGAAGGGUAUUCACAUGAGGAUCACCCAUGUAUAUACGAGGAAGUUGUG | 0.0453 | 0.0455 | – | –
UUGUUAGGGAGAGGAUAUUGACAUGAGGAUCACCCAUGUAUUUGGGAGUGUUUACUGAAUUCUUACGAGAAGGCUUACGAAAUU | – | – | 0.329 | 0.246
AAAACAUGAGGAUCACCCAUGUAAAGAUCGGUUGAUGAAAGUGAGGAUAUACAAAAUUUUAUGGAGUAGAAGGCACUGGGUUGA | 0.0674 | 0.0477 | – | –
UGUCGGAGCAGAGGAUAUUACAUGAGGAUCACCCAUGUAUGAACCAAUAGCUGGAAACAGCAAUGUAAGAAGGAUGCUCCGACA | – | – | 0.00714 | 0.0314
UUAAAUCAUGUAGGAUAUGCAUGGCGAAGCUACGCAGAAGGACAUGAGGAUCACCCAUGUUAAAGCUACCGGAUACGGUGGCAA | – | – | 0.109 | 0.195
GUAGCUAUCGGAGGAUAUUCAUACCGGAAACGGACAUGAGGAUCACCCAUGUGUCGAAAGCCUUGGGAGAAGGCCGAUAGCUAC | 0.181 | 0.0592 | – | –
AAUUGGAUCCAGAAGGCAUGGACGACCCGUCACAUUAACAUGAGGAUCACCCAUGUCAAAAUACAUGAGGAUAUGGAUCCUAAA | 0.905 | 0.0379 | – | –
AUCAGCUCGUCAGGAUAUACGUCACUGCGUCAGCAGUGUGGUAAGAACACAUGAGGAUCACCCAUGUAGAAGGGACGAGCUGAU | – | – | 0.00631 | 0.00781
AAUUAUAUACAGAAGGAGUUAUUUUGAGGAUUACUAGGAUAUGUUCACAUGAGGAUCACCCAUGUCAUAUUGGGAUUUAUUAUU | – | – | 0.0195 | 0.0267
